From ChEMBL document CHEMBL1137742, “Facile synthesis of bis(4,5-dihydro-1H-pyrazole-1-carboxamides) and their thio-analogues of potential PGE(2) inhibitory properties” (Eur J Med Chem, 2009) come the findings set out here.

In series [1] the test system is Rattus norvegicus. As to the kind of experiment: Antiinflammatory activity in Wister albino rat assessed as inhibition of carrageenan-induced paw edema volume at 50 mg/kg, ip administered 1 hr before carrageenan challenge measured after 4 hrs. In kind it is functional. The settings on record: route intraperitoneal. Summed up:
(§1)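 Wistar albino rats of either sex (pregnant females excluded), 160–190 g, 6 per group. Dosed i.p. in DMSO 1 h before 0.1 ml of 1% carrageenan in saline was injected subcutaneously into the right hind paw; DMSO-only controls. Paw volume was read by plethysmometer at 4 h against the initial volume to give oedema volume and % inhibition of oedema.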

Series [2] has as its system Rattus norvegicus. As to the kind of experiment: Antiinflammatory activity in Wister albino rat assessed as inhibition of carrageenan-induced paw edema volume at 50 mg/kg, ip administered 1 hr before carrageenan challenge measured after 4 hrs relative to indomethacin. Format: functional. More on the design: scale not given: the % may be the effect or the level left. The settings on record: route intraperitoneal. Summed up: as §1

For series [3], the system named is Rattus norvegicus. Briefly: Antiinflammatory activity in Wister albino rat assessed as inhibition of carrageenan-induced paw edema volume at 10 mg/kg, ip administered 1 hr before carrageenan challenge measured after 4 hrs. Format: functional. The conditions noted are these: route intraperitoneal. Summed up: as §1
The test system of series [4] is Rattus norvegicus. As to the kind of experiment: Antiinflammatory activity in ip dosed Wister albino rat assessed as inhibition of carrageenan-induced paw edema volume administered 1 hr before carrageenan challenge measured after 4 hrs. Format: functional. In short, it runs like this:
as §1

The subject of series [5] is Rattus norvegicus. Briefly: Gastrointestinal toxicity in fasted albino rat assessed ulcer index at 50 mg/kg, po administered for 3 days measured after 1 hr of last dose. Format: organism-based. Also on record: dose 50 mg/kg, route oral. The settings on record: in vivo. Summed up:
(§2)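 Albino rats of either sex (pregnant excluded), 130–150 g, 6 per group, fasted 18 h. Dosed orally for 3 consecutive days in saline with a few drops of Tween 80. Killed 1 h after the last dose; stomach opened along the greater curvature, rinsed, and mucosa examined at 10× for lesions. Ulcer index computed from % incidence/10, mean ulcer number and severity.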

In series [6] the test system is Rattus norvegicus. As to the kind of experiment: Antiinflammatory activity in Wister albino rat assessed as inhibition of carrageenan-induced paw edema volume at 20 mg/kg, ip administered 1 hr before carrageenan challenge measured after 4 hrs. Format: functional. The settings on record: route intraperitoneal. Summed up:
as §1

The subject of series [7] is Rattus norvegicus. As to the kind of experiment: Antiinflammatory activity against carrageenan-induced inflammation in albino rat 6-day-old air pouch model assessed as inhibition of PGE2 level at 50 mg/kg, po administered prior to carrageenan challenge measured after 6 hrs. Format: functional. In short, it runs like this:
(§3)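 Male albino rats, 200–250 g, 6 per group. Air pouch raised by subcutaneous dorsal air: 20 ml on day 1, 10 ml two days later, 10 ml on day 5. On day 6, oral dosing in saline with a few drops of Tween 80, then 2 ml of 1% carrageenan in saline into the pouch. Exudate was aspirated 6 h later under ether, frozen at −20 °C, and PGE2 measured by ELISA (pg/ml).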

Series [8] has as its system Rattus norvegicus. As to the kind of experiment: Gastrointestinal toxicity in fasted albino rat assessed ulcer index at 10 mg/kg, po administered for 3 days measured after 1 hr of last dose. Format: organism-based. Also on record: dose 10 mg/kg, route oral. The settings on record: in vivo. In short, it runs like this:
as §2

The subject of series [9] is Rattus norvegicus. Briefly: Antiinflammatory activity against carrageenan-induced inflammation in albino rat 6-day-old air pouch model assessed as inhibition of PGE2 level at 10 mg/kg, po administered prior to carrageenan challenge measured after 6 hrs. Format: functional. In short, it runs like this:
as §3

Turning to `NC(=O)N1N=C(c2ccc(F)cc2)CC1c1ccccc1OCCOc1ccccc1C1CC(c2ccc(F)cc2)=NN1C(N)=O` (stereo not given), in the series with Rattus norvegicus [1], the inhibition in vivo at 50 mg/kg stood at 20.8%. Further, in the series with Rattus norvegicus [2], the Activity is 30.8%.
Taken in the same sequence, the figures for `NC(=O)N1N=C(c2ccccc2)CC1c1ccccc1OCCOc1ccccc1C1CC(c2ccccc2)=NN1C(N)=O` (stereo not given) were 43.2% and 64%.
For the compound `NC(=S)N1N=C(c2ccccc2)CC1c1ccc(OCCOc2ccc(C3CC(c4ccccc4)=NN3C(N)=S)cc2)cc1` (stereo not given), the inhibition in vivo at 50 mg/kg in the series on Rattus norvegicus [1] was determined as 83.5%. Further, the inhibition in vivo at 10 mg/kg with Rattus norvegicus [3] stood at 74.4%. The values for the Activity in the series with Rattus norvegicus [2] and with Rattus norvegicus [7] were 123.7% and 83.33 pg/mL, respectively. For the same compound, the ED50 in the series with Rattus norvegicus [4] was 23.1 mg/kg. The same compound returned a UI with Rattus norvegicus [5] of 18.5. The inhibition in vivo at 20 mg/kg in the series on Rattus norvegicus [6] is 79.5%.
For the compound `NC(=S)N1N=C(c2cccs2)CC1c1ccccc1OCCOc1ccccc1C1CC(c2cccs2)=NN1C(N)=S` (stereo not given), the inhibition in vivo at 50 mg/kg in the series with Rattus norvegicus [1] came to 67.5%. In addition, in the series on Rattus norvegicus [3], the inhibition in vivo at 10 mg/kg worked out at 59.7%. Also, the Activity came to 100% with Rattus norvegicus [2] and 96.5 pg/mL in the series on Rattus norvegicus [7]. The ED50 with Rattus norvegicus [4] is 28.8 mg/kg. This compound came in with a UI with Rattus norvegicus [5] of 14.33. The inhibition in vivo at 20 mg/kg with Rattus norvegicus [6] came out at 61.6%.
Turning to `Cc1ccc(C2=NN(C(N)=S)C(c3ccc(OCCOc4ccc(C5CC(c6ccc(C)cc6)=NN5C(N)=S)cc4)cc3)C2)cc1` (stereo not given), in the series with Rattus norvegicus [1], the inhibition in vivo at 50 mg/kg came out at 34.7%. For the same compound, the Activity in the series on Rattus norvegicus [2] came to 51.4%.
Consider `NC(=S)N1N=C(c2ccccc2)CC1c1ccccc1OCCOc1ccccc1C1CC(c2ccccc2)=NN1C(N)=S` (stereo not given), for which the inhibition in vivo at 50 mg/kg in the series on Rattus norvegicus [1] is 24.5%. Also, the Activity with Rattus norvegicus [2] came out at 36.3%.
Take `NC(=S)N1N=C(c2ccc(Cl)cc2)CC1c1ccccc1OCCOc1ccccc1C1CC(c2ccc(Cl)cc2)=NN1C(N)=S` (stereo not given): the inhibition in vivo at 50 mg/kg with Rattus norvegicus [1] came to 55.2%. For the same compound, the inhibition in vivo at 10 mg/kg in the series on Rattus norvegicus [3] is 50.3%. The Activity in the series on Rattus norvegicus [2] was found to be 81.8%; with Rattus norvegicus [7] it was 110.83 pg/mL. Also, the ED50 with Rattus norvegicus [4] is 34.6 mg/kg. In addition, the UI in the series with Rattus norvegicus [5] was determined as 12.16. Besides, in the series on Rattus norvegicus [6], the inhibition in vivo at 20 mg/kg was 53.7%.
For the compound `Cc1ccc(C2=NN(C(N)=O)C(c3ccccc3OCCOc3ccccc3C3CC(c4ccc(C)cc4)=NN3C(N)=O)C2)cc1` (stereo not given), the inhibition in vivo at 50 mg/kg in the series with Rattus norvegicus [1] stood at 22.7%. For the same compound, the Activity in the series with Rattus norvegicus [2] is given as 33.6%.
On to `Cc1ccc(C2=NN(C(N)=S)C(c3ccccc3OCCOc3ccccc3C3CC(c4ccc(C)cc4)=NN3C(N)=S)C2)cc1` (stereo not given), for which the inhibition in vivo at 50 mg/kg in the series with Rattus norvegicus [1] was 36.8%. In the series with Rattus norvegicus [2], the Activity was 54.5%.
`NC(=S)N1N=C(c2ccc(F)cc2)CC1c1ccccc1OCCOc1ccccc1C1CC(c2ccc(F)cc2)=NN1C(N)=S` (stereo not given): in the series on Rattus norvegicus [1], the inhibition in vivo at 50 mg/kg is 48%. For the same compound, in the series on Rattus norvegicus [3], the inhibition in vivo at 10 mg/kg amounted to 40.9%. Besides, the Activity came to 71.1% in the series with Rattus norvegicus [2] and 114.67 pg/mL with Rattus norvegicus [7]. Moreover, the ED50 in the series with Rattus norvegicus [4] was determined as 40.8 mg/kg. In the series on Rattus norvegicus [5], this compound came in with a UI of 11.51. The inhibition in vivo at 20 mg/kg in the series on Rattus norvegicus [6] stood at 43.2%.
As for `NC(=O)N1N=C(c2ccc(Cl)cc2)CC1c1ccccc1OCCOc1ccccc1C1CC(c2ccc(Cl)cc2)=NN1C(N)=O` (stereo not given), the inhibition in vivo at 50 mg/kg in the series with Rattus norvegicus [1] amounted to 45.3%. Besides, in the series with Rattus norvegicus [2], the Activity stood at 67.1%.
In the case of `COc1ccc2c(c1)c(CC(=O)O)c(C)n2C(=O)c1ccc(Cl)cc1` [INDOMETHACIN], the UI in the series with Rattus norvegicus [8] is reported as 13.49. The inhibition in vivo at 10 mg/kg in the series on Rattus norvegicus [3] turned out to be 67.5%. In addition, the Activity in the series with Rattus norvegicus [9] came out at 98.33 pg/mL.
